Experimental data as given in ChEMBL document CHEMBL4145455, “Design, synthesis and evaluation of novel phenyl propionamide derivatives as non-nucleoside hepatitis B virus inhibitors” (Eur J Med Chem, 2018).
pEC50, pIC50: −log10 of the molar value.

Tests used:
[1] = Cytotoxicity against human HepG2(2.2.15) cells assessed as reduction in cell viability after 72 hrs by MTT assay; format: cell-based
Procedure, shortened: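 Confluent HepG2 2.2.15 cells exposed to graded compound concentrations for 72 h alongside untreated controls on each plate; viability by MTT uptake, absorbance 490 nm relative to untreated cells; CC50 = concentration killing 50% of cells. Three replicates.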

[2] = test system: Hepatitis B virus; assay: Antiviral activity against HBV infected in human HepG2(2.2.15) cells assessed as inhibition of viral DNA replication at 4 uM after 6 days by RT-PCR method relative to control; format: functional; conditions: HepG2 2.2.15, 144 h
Procedure, shortened: (§1)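 HepG2 2.2.15 cells (stable HBV genome; DMEM, 10% FBS, G418 0.38 mg/mL) seeded 2×10^5/well, recovered 24 h, then compound in assay medium (single 20 or 4 μM, or dose series for IC50), medium changed every 2 days; after 6 days HBV DNA extracted and quantified by real-time PCR. Mean ± SD, ≥3 independent experiments in duplicate.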

[3] = test system: Hepatitis B virus; assay: Antiviral activity against HBV infected in human HepG2(2.2.15) cells assessed as inhibition of viral DNA replication after 6 days by RT-PCR method; format: functional, organism-based; conditions: HepG2 2.2.15, 144 h; procedure, shortened: as §1
[4] = Selectivity index, ratio of CC50 for human HepG2(2.2.15) cells to IC50 for antiviral activity against HBV infected in human HepG2(2.2.15) cells assessed as inhibition of viral DNA replication; format: toxicity, cell-based; conditions: read-out: Ratio CC50/IC50
Procedure, shortened: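 SI calculated as CC50 (72 h MTT, HepG2 2.2.15) divided by IC50 for inhibition of HBV DNA replication measured by real-time PCR.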

[5] = test system: Hepatitis B virus; assay: Antiviral activity against HBV infected in human […] cells assessed as inhibition of viral DNA replication at 1 uM after 72 hrs by RT-PCR method relative to control; format: functional
Procedure, shortened: (§2)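 HepG2 cells (2×10^5/well) transfected overnight-plated, 24 h with plasmid carrying wild-type or rtL180M+rtM204V+rtT184L resistant HBV; after PBS wash, fresh medium with lamivudine 100 μM, entecavir 10 μM, or test compounds 1 μM (one at 10 μM) for 72 h; replicative intermediate HBV DNA measured by real-time PCR.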

[6] = test system: Hepatitis B virus; assay: Antiviral activity against lamivudine/entecavir resistant HBV harboring reverse transcriptase L180M/M204V/T184L mutant infected in human […] cells assessed as inhibition of viral DNA replication at 1 uM after 72 hrs by RT-PCR method relative to control; format: functional
Procedure, shortened: (§3)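 HepG2 cells (not 2.2.15) were transiently transfected for 24 h with a plasmid carrying the rtL180M + rtM204V + rtT184L mutant HBV genome, alongside wild-type. After a PBS wash, cells received a single concentration (1, 10 or 100 µM) in fresh medium for 72 h. HBV DNA replicative intermediate was measured by real-time PCR and compared with the wild-type group.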

[7] = test system: Hepatitis B virus; assay: Antiviral activity against lamivudine/entecavir resistant HBV harboring reverse transcriptase L180M/M204V/T184L mutant infected in human […] after 72 hrs by RT-PCR method; format: functional, organism-based
Procedure, shortened: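 HepG2 cells (2×10^5 per well) were plated, incubated overnight, then transiently transfected for 24 h with a plasmid carrying the full HBV genome with rtL180M + rtM204V + rtT184L. Medium was discarded, cells washed with PBS, then treated across a dose range in fresh medium for 72 h. Intracellular HBV DNA replicative intermediate was quantified by real-time PCR. IC50 is 50% inhibition of DNA replication.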

[8] = Selectivity index, ratio of CC50 for human HepG2(2.2.15) cells to IC50 for antiviral activity against lamivudine/entecavir resistant HBV harboring reverse transcriptase L180M/M204V/T184L mutant infected in human HepG2(2.2.15) cells; format: toxicity, cell-based; conditions: read-out: Ratio CC50/IC50
Procedure, shortened: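 SI = CC50/IC50. CC50 comes from HepG2 2.2.15 cells grown to confluence and treated for 72 h, with MTT absorbance at 490 nm relative to untreated cells, in triplicate. IC50 comes from mutant-plasmid-transfected HepG2 cells treated for 72 h, with HBV DNA measured by real-time PCR.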

[9] = test system: Hepatitis B virus; assay: Antiviral activity against HBV infected in human HepG2(2.2.15) cells assessed as inhibition of viral DNA replication at 20 uM after 6 days by RT-PCR method relative to control; format: functional; conditions: HepG2 2.2.15, 144 h; procedure, shortened: as §1
[10] = test system: Hepatitis B virus; assay: Antiviral activity against HBV infected in human […] at 10 uM after 72 hrs by RT-PCR method relative to control; format: functional; procedure, shortened: as §2
[11] = test system: Hepatitis B virus; assay: Antiviral activity against lamivudine/entecavir resistant HBV harboring reverse transcriptase L180M/M204V/T184L mutant infected in human […] at 10 uM after 72 hrs by RT-PCR method relative to control; format: functional; procedure, shortened: as §3
[12] = test system: Hepatitis B virus; assay: Antiviral activity against HBV infected in human HepG2(2.2.15) cells assessed as inhibition of intracellular viral pregenomic RNA expression at 1 uM after 6 days by TRIzol reagent based RT-PCR method relative to control; format: functional; conditions: HepG2 2.2.15, 144 h
Procedure, shortened: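 HepG2 2.2.15 cells at 6×10^5 per well treated 6 days at 1 μM; total cellular RNA extracted and intracellular HBV pgRNA quantified by real-time PCR.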

[13] = target: T1, Protein P (Duck hepatitis B virus (strain Germany/DHBV-3) (DHBV)) (UniProt P0C691); assay: (§4) Inhibition of DHBV reverse transcriptase polymerase activity expressed in reticulocyte system assessed as reduction in elongation of viral minus strand DNA in presence of [alpha32P]DNA
T1 sequence (whole entry): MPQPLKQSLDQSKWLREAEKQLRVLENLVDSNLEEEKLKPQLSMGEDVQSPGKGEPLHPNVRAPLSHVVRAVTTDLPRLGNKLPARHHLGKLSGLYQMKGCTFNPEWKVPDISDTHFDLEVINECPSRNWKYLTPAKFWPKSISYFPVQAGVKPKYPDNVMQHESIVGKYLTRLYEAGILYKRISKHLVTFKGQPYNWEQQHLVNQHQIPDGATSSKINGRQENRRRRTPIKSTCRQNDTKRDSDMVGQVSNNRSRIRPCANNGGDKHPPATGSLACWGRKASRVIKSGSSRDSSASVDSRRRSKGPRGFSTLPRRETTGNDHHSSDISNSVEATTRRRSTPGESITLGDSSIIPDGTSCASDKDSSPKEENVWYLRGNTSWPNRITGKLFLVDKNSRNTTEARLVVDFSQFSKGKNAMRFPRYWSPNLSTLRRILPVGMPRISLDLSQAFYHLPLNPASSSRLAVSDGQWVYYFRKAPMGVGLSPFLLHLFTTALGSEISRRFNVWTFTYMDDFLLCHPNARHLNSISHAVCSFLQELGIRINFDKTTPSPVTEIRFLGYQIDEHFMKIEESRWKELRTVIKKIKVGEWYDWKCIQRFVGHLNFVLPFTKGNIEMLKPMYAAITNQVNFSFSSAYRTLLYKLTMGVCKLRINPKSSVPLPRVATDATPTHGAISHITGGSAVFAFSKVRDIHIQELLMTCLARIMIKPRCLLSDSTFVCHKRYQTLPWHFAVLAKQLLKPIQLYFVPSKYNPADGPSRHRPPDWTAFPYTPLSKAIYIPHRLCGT
Procedure, shortened: (§5)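 DHBV polymerase expressed in vitro in reticulocyte lysate; reverse transcriptase activity followed as [α32P]-dNTP incorporation into viral minus-strand DNA, with or without increasing inhibitor concentrations.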

[14] = target: T2, Protein P (Duck hepatitis B virus (strain Germany/DHBV-3) (DHBV), UniProt P0C691); assay: as §4; procedure, shortened: as §5
T2 sequence (P0C691 whole entry): T1 sequence (whole entry)

[15] = test system: Hepatitis B virus; assay: Antiviral activity against HBV assessed as inhibition of viral DNA replication; format: functional, organism-based
Procedure, shortened: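 HepG2 cells transiently transfected with wild-type HBV genome, or the rtL180M+rtM204V+rtT184L lamivudine/entecavir-resistant mutant, for 24 h, washed, then exposed in dose-dependent manner; after 72 h HBV DNA replicative intermediate extracted and quantified by real-time PCR. IC50 = concentration giving 50% inhibition of DNA replication; mean ± SD of at least three independent experiments, duplicate measurements.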

SMILES | CC50 at 72 h [1] | pIC50 [3] | selectivity ratio [4] | inhibition at 20 µM [9] | further results
O=C(N[C@H](CO)Cc1ccccc1)/C(=C\c1ccc(Br)cc1)NC(=O)c1ccccc1 | 72.7 µM |  |  |  | inhibition at 4 µM [2]: 39%
CN(C)CCOc1ccc(/C(Br)=C(/NC(=O)c2ccccc2)C(=O)N[C@H](CO)Cc2ccccc2)cc1 | 21.4 to 28.7 µM | 6.85 | 153 |  | inhibition at 1 µM [5]: 79.6%; inhibition at 1 µM [6]: 80.1%; pIC50 [7]: 6.49; selectivity ratio [8]: 89.7; inhibition at 4 µM [2]: 99.5%
O=C(N[C@H](CO)Cc1ccccc1)/C(NC(=O)c1ccccc1)=C(/Br)c1ccccc1Cl | 66.7 µM | 5.73 | 35.5 | 80.2% | 
CN(C)CCOc1ccc(C[C@H](NC(=O)c2ccccc2)C(=O)N2CCCCC2)cc1 | > 100 µM |  |  | 51.6% | 
CN(C)CCOc1ccc(C[C@H](NC(=O)c2ccccc2)C(=O)N[C@H](CO)Cc2ccccc2)cc1 | > 100 µM |  |  | 69.2% | 
Cc1cccc(/C=C(/NC(=O)c2ccccc2)C(=O)N[C@H](CO)Cc2ccccc2)c1 | > 100 µM |  |  | 15.8% | 
O=C(N[C@H](CO)Cc1ccccc1)/C(NC(=O)c1ccccc1F)=C(/Br)c1ccccc1 | > 100 µM | 5.61 | 41 | 76.4% | 
C=C1[C@H](CO)[C@@H](O)C[C@@H]1n1cnc2c(=O)[nH]c(N)nc21 [ENTECAVIR] |  |  |  |  | inhibition at 10 µM [10]: 95.7%; inhibition at 10 µM [11]: 17.9%
O=C(N[C@H](CO)Cc1ccccc1)/C(=C\c1ccccc1Br)NC(=O)c1ccccc1 | > 100 µM |  |  | 26.2% | 
O=C(N[C@H](CO)Cc1ccccc1)/C(NC(=O)c1ccccc1)=C(/Br)c1ccccc1Br | > 100 µM | 5.14 | > 13.8 | 76.6% | 
O=C(N[C@H](CO)Cc1ccccc1)/C(NC(=O)c1ccccc1)=C(/Br)c1ccccc1 | > 100 µM | 5.41 | > 25.9 | 77.6% | 
O=C(N[C@H](CO)Cc1ccccc1)/C(=C\c1ccccc1)NC(=O)c1ccccc1F | > 100 µM |  |  | 51.4% | 
Cc1cccc(/C(Br)=C(/NC(=O)c2ccccc2)C(=O)N[C@H](CO)Cc2ccccc2)c1 | > 100 µM | 6.34 | > 217 | 87.6% | inhibition at 1 µM [5]: 61.4%; inhibition at 1 µM [6]: 65.9%; pIC50 [7]: 6.11; selectivity ratio [8]: > 130; inhibition at 1 µM [12]: 49.4%; inhibition [13]: Dose-dependent effect; pEC50 [14]: 4.47
N#Cc1ccc(/C=C(/NC(=O)c2ccccc2)C(=O)N[C@H](CO)Cc2ccccc2)cc1 | > 100 µM |  |  | 10.2% | 
O=C(N[C@H](CO)Cc1ccccc1)/C(NC(=O)c1ccccc1)=C(/Br)c1ccc(O)cc1 | 34.3 to 39 µM | 5.70 | 19.5 |  | inhibition at 1 µM [5]: 34.8%; inhibition at 1 µM [6]: 43.2%; pIC50 [7]: 5.53; selectivity ratio [8]: 11.6; inhibition at 4 µM [2]: 63.2%
CN(C)CCOc1ccc(/C=C(/NC(=O)c2ccccc2)C(=O)N[C@H](CO)Cc2ccccc2)cc1 | > 100 µM |  |  | 37.5% | 
O=C(N[C@H](CO)Cc1ccccc1)/C(=C\c1ccccc1Cl)NC(=O)c1ccccc1 | > 100 µM |  |  | 29.8% | 
O=C(N[C@H](CO)Cc1ccccc1)/C(NC(=O)c1ccccc1)=C(/Br)c1ccc(Br)cc1 | > 100 µM | 5.35 | > 22.5 | 73.1% | 
CN(C)CCOc1ccc(C[C@H](NC(=O)c2ccccc2)C(=O)N2CCOCC2)cc1 | > 100 µM |  |  | 24.9% | 
N#Cc1ccc(/C(Br)=C(/NC(=O)c2ccccc2)C(=O)N[C@H](CO)Cc2ccccc2)cc1 | > 100 µM | 5.26 | 18.2 | 75.1% | 
O=C(N[C@@H](Cc1ccc(O)cc1)C(=O)N1CCCCC1)c1ccccc1 | > 100 µM |  |  | 19.5% | 
O=C(N[C@H](CO)Cc1ccccc1)/C(=C\c1ccc(O)cc1)NC(=O)c1ccccc1 | > 100 µM |  |  | 24.9% | 
CN(C)CCOc1ccc(C[C@H](NC(=O)c2ccccc2)C(=O)N2CCCC2)cc1 | > 100 µM |  |  | 47.6% | 
CC(=O)OC[C@H](Cc1ccccc1)NC(=O)[C@H](Cc1ccccc1)NC(=O)c1ccccc1 | > 100 µM |  |  | 60.6% | pIC50 [15]: 4.95
CCN(CC)C(=O)[C@H](Cc1ccc(OCCN(C)C)cc1)NC(=O)c1ccccc1 | > 100 µM |  |  | 17.5% | 
O=C(N[C@@H](Cc1ccccc1)C(=O)N1CCCCC1)c1ccccc1 | > 100 µM |  |  | 42.3% | 
